Sampled rows, rich in hits. Any-hit rate of the full collection: about 2.5%.
dFosB activator = mouse delta FosB homodimer activation. P13346. purified delta FosB, TAMRA-CDK5 oligo fluorescence polarization; percent of positive-control signal above neutral wells. activation, % at 25 µM. 340,000 tested, 0.99% active;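 active = mean activation above about 17%, with every replicate also reaching it, limit read from the data, passing the limit was not always enough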
IMP-1 inh = inhibitors of Pseudomonas aeruginosa IMP-1 metallo-beta-lactamase; purified IMP-1, nitrocefin hydrolysis, epi-absorbance fluorescence; inhibition, % at 5.6 µM; 290,000 tested, 0.45% active; AID 1556;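 active = inhibition above the mean plus 3 SD of all compounds in the same screening run, cut at about 4.5% in these data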
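System – purified recombinant IMP-1 beta-lactamase · Input – IMP-1 dispensed at 0.2 nM · Timing – 15 min preincubation plus 25 min reaction at 25 °C · Signal – Epi-absorbance fluorescence, 480 nm excitation, 530 nm emission · Measure – percent IMP-1 inhibition derived from blank-referenced optical density · Controls – Enzyme-plus-DMSO low control, enzyme-free DMSO high control · Replication – singlicate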
VIM-2 inh = inhibitors of Pseudomonas aeruginosa VIM-2 metallo-beta-lactamase; purified VIM-2, nitrocefin hydrolysis, epi-absorbance fluorescence; inhibition, % at 5.6 µM; 290,000 tested, 0.89% active;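 active = inhibition above the mean of all tested compounds plus 3 SD, cutoff set per screening run, cut at about 7.5% in these data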;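 also: red hydrolysis product quenches plate fluorescence so inhibitors raise well fluorescence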
HTR2A ag = agonists of mouse serotonin 5-HT2A receptor (HTR2A). P35363. CHO-K1 mHTR2A beta-arrestin complementation, luminescence; percent of 30 µM serotonin response. activation, % at 7.6 µM. 360,000 tested, 0.66% active. AID 624169;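 active = activation above a run cutoff, the mean activation of all tested compounds plus 3 SD, cut at about 14% in these data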
MOR ag counter = activates human mu opioid receptor in HTR2A counterscreen | AID 624380 | U2OS OPRM1 beta-arrestin PathHunter, luminescence; DMSO 0%, DAMGO 9.3 µM 100% | shares compounds with HTR2A ag | activation, % at 9.3 µM | 2,300 tested, 5.3% active;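 active = mean activation above the mean of DMSO-only wells plus 3 SD, cut at about 0.5% in these data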
Target sequence (P35372 whole entry, looked up): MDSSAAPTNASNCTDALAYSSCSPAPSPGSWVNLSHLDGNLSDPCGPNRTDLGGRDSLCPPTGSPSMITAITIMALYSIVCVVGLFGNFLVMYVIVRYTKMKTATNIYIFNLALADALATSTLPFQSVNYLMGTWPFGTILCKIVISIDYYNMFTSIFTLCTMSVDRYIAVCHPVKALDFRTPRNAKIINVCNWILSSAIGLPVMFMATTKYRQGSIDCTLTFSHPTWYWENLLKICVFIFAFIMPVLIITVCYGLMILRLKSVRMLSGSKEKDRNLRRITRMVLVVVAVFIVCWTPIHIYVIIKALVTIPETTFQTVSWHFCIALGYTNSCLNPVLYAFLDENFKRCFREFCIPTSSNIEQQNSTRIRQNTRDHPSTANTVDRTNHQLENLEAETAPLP
m5-HT2A ag conf = confirmation of mouse HTR2A serotonin receptor agonists. shares compounds with HTR2A ag. CHO-K1 PathHunter beta-arrestin recruitment, luminescence; DMSO 0%, 30 µM serotonin 100%. activation, % at 7.6 µM. 2,300 tested, 19% active;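 active = mean activation across triplicates above the hit threshold derived in the original primary screen, cut at about 15% in these data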
Hits are given with their value; n = inactive; u = inconclusive; x = no result given.

SMILES	dFosB activator	IMP-1 inh	VIM-2 inh	HTR2A ag	MOR ag counter	m5-HT2A ag conf
CN1CCN(C(=O)c2cc(-c3cccc(Cl)c3)on2)CC1	n	n	n	n	x	x
O=[N+]([O-])c1cccnc1N1CCN(Cc2ccc3c(c2)OCO3)CC1	n	n	n	29	n	68
CC1CCC(NC(=O)CCNC(=O)c2ccc(Br)cc2)CC1 (stereo not drawn)	n	x	x	n	x	x
COc1ccccc1C(=O)NC(=S)Nc1cccc2cc(O)ccc12	n	n	n	n	x	x
COc1ccc(C(=O)NCC(=O)OCC(=O)NC2CCCCCC2)cc1OC	n	x	x	n	x	x
COc1ccc2c(c1)OC(=O)CC2c1cc(OC)c(OC)c(OC)c1 (stereo not drawn)	n	x	x	n	x	x
c1ccc2cc(CN3CCOCC3)ccc2c1	n	n	n	20	n	n
Oc1ccccc1/C=N/n1c2ccccc2c2ccccc21	n	n	n	15.8	n	n
Cc1cc(N/N=C/c2ccc(O)c(C)c2O)nc(-c2ccccc2O)n1	n	n	n	20.1	n	64.6
CN(C)CCN1CCN(C2CN(Cc3cn(Cc4ccccc4)nn3)S(=O)(=O)C2)CC1 (stereo not drawn)	x	x	x	19.6	n	n
CSc1ccc(OC2(C)CCN(Cc3cc4ccccc4o3)C2)cc1 (stereo not drawn)	x	x	x	n	x	x
COc1ccc(NC(=O)N(C)C[C@H]2Oc3c(NC(=O)C4CC4)cccc3C(=O)N([C@H](C)CO)C[C@@H]2C)cc1	n	x	x	n	x	x
COc1ccc(-c2csc(NC(=O)c3ccccc3NS(=O)(=O)c3ccc(F)c(F)c3)n2)cc1	n	n	n	18	n	24
Cc1nn(CC2CC2)c(=O)n1-c1cccc(Cl)c1	n	n	n	20	n	n
c1csc(-c2nnc(NC3CCCCC3)c3ccccc23)c1	n	n	n	23	n	n
Cc1ccc(CNC(=O)CCS(=O)(=O)c2ccc(Br)cc2)cc1	n	n	n	n	x	x
C[C@H](O)c1[nH]c2cc(F)ccc2c1[C@H](C)O	n	n	n	19.5	n	n
CC(C)N=c1scc(-c2cccs2)n1/N=C/c1ccc(O)c(O)c1O	n	n	n	15	1.1	18
CCCCCCn1cc(CN2CC(N3CCCC3)CS2(=O)=O)nn1 (stereo not drawn)	x	x	x	20.3	n	n
COC(=O)C1=C(CS(=O)(=O)c2cc(Cl)ccc2OC)NC(=O)NC1c1ccc(O)c(OC)c1 (stereo not drawn)	n	n	n	15	n	n
CCOC(=O)c1sc2nc(C)nc(N3CCN(c4ncccn4)CC3)c2c1C	n	n	n	n	x	x
C=C(C)c1cccc(C(C)(C)NC(=O)NCc2ccncc2)c1	n	n	n	n	x	x
COc1ccc2[nH]cc(CCN=C3SCC(=O)N3C)c2c1	n	n	n	17.7	n	n
O=C(c1ccc([N+](=O)[O-])cc1)n1nc(-c2ccccc2)nc1NCc1ccc(F)cc1	n	n	n	n	x	x
O=C(O)CN1C(=O)c2ccc(Oc3cccc4c3C(=O)N(CC(=O)O)C4=O)cc2C1=O	n	n	n	n	x	x
SMILES	dFosB activator	IMP-1 inh	VIM-2 inh	HTR2A ag	MOR ag counter	m5-HT2A ag conf
COCCCn1c(-c2ccc(Cl)cc2)n[nH]c1=S	n	n	n	n	x	x
CCOC(=O)c1cc2cc(OC)ccc2n1C1CCN(CCc2ccccc2)CC1	x	x	x	19.6	n	n
CCOc1ccc(N2C(=O)CC(NCCc3c[nH]c4ccccc34)C2=O)cc1 (stereo not drawn)	n	n	n	18.9	n	n
CC(C)[C@H](NC(=O)c1ccc(C(C)(C)C)cc1)C(=O)N1CCN(Cc2ccc3c(c2)OCO3)CC1	n	x	x	34	n	70
CCc1cccc(C)c1NC(=O)CC(C)(C)CC(=O)O	n	n	n	18	n	n
Cc1cc(Cl)ccc1OCC(=O)OCC(=O)NC1CCCC1	n	x	x	16	0.5	n
CC(C)(C)NC(=O)CN(C(=O)CCC(=O)Nc1nccs1)c1ccc(F)cc1	n	n	n	n	x	x
O=C(Nc1ccc(-c2nc3ccccc3o2)cc1)c1ccc2c(c1)OCO2	u	n	n	n	x	x
COC(=O)[C@H]1C[C@@]2(O)CN(S(=O)(=O)c3ccc(C)cc3)C[C@@]2(OC(=O)NCc2ccc(OC)c(OC)c2)C[C@H]1C(=O)OC	x	x	x	n	x	x
COC(=O)c1sc(NC(=O)c2ccco2)nc1C	n	n	n	n	x	x
COc1cc(C(c2nnnn2C(C)(C)C)N2CCN(c3nc4ccccc4s3)CC2)ccc1O (stereo not drawn)	n	n	n	29	n	n
Cc1cc(NCCN2CCOCC2)n2nc(C)c(-c3ccc(Cl)cc3)c2n1	n	n	n	n	x	x
CNC[C@H](O)c1ccc(O)c(O)c1	n	n	n	50.2	n	164.7
Cc1csc(NC(=O)C2CCCN(S(=O)(=O)c3ccc4c(c3)oc(=O)n4C)C2)n1 (stereo not drawn)	n	n	n	21	n	n
Cc1ccc(NC(=S)NCc2ccc(F)cc2)cc1	n	x	x	n	x	x
Cc1cc(NCCN2CCOCC2)n2nc(C)c(-c3ccccc3)c2n1	n	n	n	n	x	x
COc1ccc(CNC(=O)C[C@@H]2C[C@H]3c4cc(NC(=O)NC5CCCC5)ccc4O[C@H]3[C@H](CO)O2)cc1	x	x	x	n	x	x
CCc1ccc(CNC(=O)CCCn2nc(C)n3ccnc3c2=O)cc1	n	n	n	n	x	x
Cc1cccc(CN2CCN(C3CN(Cc4ccc(F)cc4)S(=O)(=O)C3)CC2)c1 (stereo not drawn)	x	x	x	17.9	n	n
O=C(Nc1n[nH]c(=S)s1)c1ccc2ccccc2c1	n	n	n	17.6	n	n
C=CCN1CCc2c(cc(O)c(O)c2Br)[C@@H](c2ccccc2)C1	n	x	x	61.2	n	141.0
CCC(C(=O)Nc1ccc(C(=O)O)cc1NC(=O)C(CC)c1ccccc1)c1ccccc1 (stereo not drawn)	n	n	n	n	x	x
CC(C)c1cc(=O)[nH]c(N2CCN(Cc3ccc4c(c3)OCO4)CC2)n1	n	n	n	20	n	19
O=Cc1ccc2cccnc2n1	n	n	n	n	x	x
Cc1cc(NC(=O)c2cc(-c3ccncc3)nc3ccccc23)ccc1Br	n	x	x	n	x	x
C=C(C)c1cccc(C(C)(C)NC(=O)Nn2cnnc2)c1	n	n	n	16	n	16
COc1ccc(S(=O)(=O)N2CCOC2CNC(=O)C(=O)NCCc2ccccc2)cc1C (stereo not drawn)	n	n	n	16	n	n
CCCCNc1ccc(C(=O)OCCOCCOCCOCCOCCOCCOCCOCCOCCOC)cc1	n	x	x	n	x	x
COc1ccc(-c2ccnc3ncnn23)cc1	n	n	n	n	x	x
O=S1(=O)CC(N2CCN(Cc3ccccc3F)CC2)CN1Cc1cn(Cc2cccc(Cl)c2)nn1 (stereo not drawn)	x	x	x	14.9	n	n
